Measured values taken from ChEMBL document CHEMBL4725432, “Dethioacylation by Sirtuins 1-3: Considerations for Drug Design Using Mechanism-Based Sirtuin Inhibition” (ACS Med Chem Lett, 2020).
The source made the active and inactive calls. The rule behind the calls is not given here.

Key:
HEK293 = test: Inhibition of deacetylation activity in HEK293 cell lysate incubated with substrate for 2 hrs at 50 uM measured after 90 mins by fluorescence assay; type: functional, subcellular; details: Homo sapiens
Outline: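 Fluorogenic thioacyl or acyl lysine-AMC substrates incubated with fresh HEK293 cell lysate (~65 μg). Deacylation measured by fluorescence. Two independent experiments in duplicate, standard deviation.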

[1] = target: T1, NAD-dependent protein deacetylase sirtuin-1 (Homo sapiens) (UniProt Q96EB6); test: Inhibition of human N-terminal GST-tagged SIRT1 (193 to 741 residues) expressed in Escherichia coli preincubated with NAD+ for 30 mins using Ac-Gln-Pro-Lys-Lys(Ac)-AMC (oxo-10) as substrate at 1 to 100 uM measured after 90 mins by fluorescence assay; details: dose microM 1-100, time 120.0 min
T1 sequence (whole entry): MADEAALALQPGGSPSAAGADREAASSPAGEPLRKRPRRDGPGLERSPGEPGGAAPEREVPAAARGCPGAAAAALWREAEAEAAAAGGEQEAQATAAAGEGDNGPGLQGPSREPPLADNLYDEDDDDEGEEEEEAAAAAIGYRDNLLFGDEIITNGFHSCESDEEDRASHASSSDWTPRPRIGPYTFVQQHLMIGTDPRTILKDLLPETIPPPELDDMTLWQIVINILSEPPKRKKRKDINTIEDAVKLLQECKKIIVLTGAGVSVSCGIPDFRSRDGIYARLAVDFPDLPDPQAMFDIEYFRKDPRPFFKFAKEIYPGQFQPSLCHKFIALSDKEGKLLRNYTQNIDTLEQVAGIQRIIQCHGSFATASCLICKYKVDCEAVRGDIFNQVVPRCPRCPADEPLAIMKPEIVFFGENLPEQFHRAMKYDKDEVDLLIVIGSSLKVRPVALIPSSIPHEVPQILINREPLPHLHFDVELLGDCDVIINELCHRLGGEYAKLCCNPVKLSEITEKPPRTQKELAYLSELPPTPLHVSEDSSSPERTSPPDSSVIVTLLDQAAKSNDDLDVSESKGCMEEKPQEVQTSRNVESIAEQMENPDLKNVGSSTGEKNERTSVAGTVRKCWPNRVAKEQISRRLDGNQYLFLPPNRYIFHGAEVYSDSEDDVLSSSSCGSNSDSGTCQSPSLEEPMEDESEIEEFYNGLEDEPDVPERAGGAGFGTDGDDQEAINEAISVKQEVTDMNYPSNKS
Outline: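 Recombinant SIRT1 (100 nM) preincubated 30 min with compound, either with or without NAD+ (500 μM), before the fluorogenic deacetylation read-out. Single-dose %-inhibition. Two independent experiments in duplicate, standard deviation.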

[2] = target: T2, NAD-dependent protein deacetylase sirtuin-3, mitochondrial (Homo sapiens) (UniProt Q9NTG7); test: Inhibition of human N-terminal GST-tagged SIRT3 (102 to 399 residues) expressed in Escherichia coli using Ac-Gln-Pro-Lys-Lys(but)-AMC (oxo-12) as substrate at 10 uM by fluorescence assay relative to control
T2 sequence (whole entry): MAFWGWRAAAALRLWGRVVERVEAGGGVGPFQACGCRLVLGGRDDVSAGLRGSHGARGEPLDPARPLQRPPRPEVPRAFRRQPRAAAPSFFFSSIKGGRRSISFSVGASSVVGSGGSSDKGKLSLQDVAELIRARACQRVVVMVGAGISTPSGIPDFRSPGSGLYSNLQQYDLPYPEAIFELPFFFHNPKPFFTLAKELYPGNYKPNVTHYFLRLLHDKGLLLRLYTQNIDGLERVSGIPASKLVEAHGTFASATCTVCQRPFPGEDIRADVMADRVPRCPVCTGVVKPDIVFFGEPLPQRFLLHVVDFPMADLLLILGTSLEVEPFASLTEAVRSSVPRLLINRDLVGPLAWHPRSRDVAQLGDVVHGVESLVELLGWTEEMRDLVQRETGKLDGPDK

[3] = Metabolic stability of compound in human serum assessed as half life incubated for >10 mins measured after 90 mins by HPLC analysis; type: ADME, cell-free
[4] = target: T3, NAD-dependent protein deacetylase sirtuin-2 (Homo sapiens) (UniProt Q8IXJ6); test: Inhibition of human C-terminal His-tagged SIRT2 (50 to 356 residues) expressed in Escherichia coli using Ac-Gln-Pro-Lys-Lys(pro)-AMC (oxo-11) as substrate at 10 uM by fluorescence assay relative to control
T3 sequence (whole entry): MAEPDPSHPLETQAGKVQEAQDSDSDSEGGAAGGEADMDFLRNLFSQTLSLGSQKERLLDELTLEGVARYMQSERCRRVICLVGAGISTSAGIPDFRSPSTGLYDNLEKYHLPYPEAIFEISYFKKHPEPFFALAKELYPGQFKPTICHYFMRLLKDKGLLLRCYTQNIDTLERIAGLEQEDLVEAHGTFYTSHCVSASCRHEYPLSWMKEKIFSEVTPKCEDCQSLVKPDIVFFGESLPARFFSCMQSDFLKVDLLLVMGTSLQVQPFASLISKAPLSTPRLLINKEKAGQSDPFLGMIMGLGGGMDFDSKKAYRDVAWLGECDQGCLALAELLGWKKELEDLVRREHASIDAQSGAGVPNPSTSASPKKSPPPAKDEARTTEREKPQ

[5] = target: T4, NAD-dependent protein deacetylase sirtuin-1 (Homo sapiens, UniProt Q96EB6); test: Inhibition of human recombinant N-terminal GST-tagged SIRT1 (193 to 741 residues) expressed in Escherichia coli using Ac-Gln-Pro-Lys-Lys(Ac)-AMC (oxo-10) as substrate by fluorescence assay
T4 sequence (Q96EB6 whole entry): T1 sequence (whole entry)

[6] = target: T3, NAD-dependent protein deacetylase sirtuin-2 (Homo sapiens); test: Inhibition of human recombinant SIRT2 expressed in Escherichia coli in presence of acyl peptide acetyl-H3K9 as substrate at 100 uM incubated for 5 mins by HPLC analysis relative to control
[7] = target: T2, NAD-dependent protein deacetylase sirtuin-3, mitochondrial (Homo sapiens); test: Inhibition of human recombinant SIRT3 expressed in Escherichia coli BL21 in presence of acyl peptide acetyl-H3K9 as substrate at 100 uM incubated for […] mins by HPLC analysis relative to control; details: time 5.0 min
[8] = target: T2, NAD-dependent protein deacetylase sirtuin-3, mitochondrial (Homo sapiens); test: Inhibition of human recombinant N-terminal GST-tagged SIRT3 (102 to 399 residues) deacetylation activity in presence of substrate and NAD+ at 15 uM after 60 mins measured by reversed-phase UPLC-MS analysis relative to control
[9] = target: T1, NAD-dependent protein deacetylase sirtuin-1 (Homo sapiens); test: Inhibition of human recombinant N-terminal GST-tagged SIRT1 (193 to 741 residues) deacetylation activity in presence of substrate and NAD+ at 15 uM after 60 mins by reversed-phase UPLC-MS analysis relative to control
[10] = target: T4, NAD-dependent protein deacetylase sirtuin-1; test: Inhibition of human recombinant SIRT1 expressed in Escherichia coli in presence of acyl peptide acetyl-H3K9 as substrate incubated for 5 mins by HPLC analysis
[11] = Metabolic stability of compound in human serum assessed as drug degradation incubated for >10 mins measured after 90 mins by HPLC analysis; type: ADME, cell-free; details: 1.5 h
[12] = target: T1, NAD-dependent protein deacetylase sirtuin-1 (Homo sapiens); test: Inhibition of SIRT1 in HEK293 cells assessed as increase in p53 acetylation co-treated with TSA at 25 uM for 6 hrs by western blot analysis; type: cell-based
Outline: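 HEK293 cells exposed 6 h to compound at 25 μM together with TSA (1 μM). Whole-cell lysates immunoblotted for Ac-p53 (K382) and total p53. Ratio Ac-p53/p53 normalized to DMSO control. Two independent experiments in duplicate, SEM.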

[13] = target: T5, NAD-dependent protein deacetylase sirtuin-2 (Homo sapiens, UniProt Q8IXJ6); test: Inhibition of human C-terminal His-tagged SIRT2 (50 to 356 residues) expressed in Escherichia coli using Ac-Gln-Pro-Lys-Lys(pro)-AMC (oxo-11) as substrate by fluorescence assay
T5 sequence (Q8IXJ6 whole entry): T3 sequence (whole entry)

[14] = target: T2, NAD-dependent protein deacetylase sirtuin-3, mitochondrial (Homo sapiens); test: Inhibition of human N-terminal GST-tagged SIRT3 (102 to 399 residues) expressed in Escherichia coli using Ac-Gln-Pro-Lys-Lys(but)-AMC (oxo-12) as substrate at 100 uM by fluorescence assay relative to control

| SMILES | inhibition [1] | half-life [3] [h] | IC50 [5] [µM] | inhibition [8] | inhibition [9] | also measured |
| --- | --- | --- | --- | --- | --- | --- |
| CCC(=S)NCCCC[C@H](NC(=O)[C@H](CCCCN)NC(=O)[C@@H]1CCCN1C(=O)[C@H](CCC(N)=O)NC(C)=O)C(=O)Nc1ccc2c(C)cc(=O)oc2c1 | – | – | – | – | – | Activity (HEK293): Active |
| CC(C)NC(=O)[C@H](Cc1c[nH]c2ccccc12)NC(=O)[C@H](CCCCNC(N)=S)NC(=O)OCc1ccccc1 | Active | > 7 | 0.98 | – | – | inhibition [2]: 2%; inhibition [4]: 28% |
| CCCC(=S)NCCCC[C@H](NC(=O)OCc1ccccc1)C(=O)Nc1ccccc1 | inactive | – | – | inactive | inactive | inhibition [6]: 88%; inhibition [7]: 23%; IC50 [10]: 12 µM |
| CC(=S)NCCCC[C@H](NC(=O)OCc1ccccc1)C(=O)Nc1ccccc1 | inactive | – | – | inactive | inactive | IC50 [10]: 6.5 µM |
| CCNC(=S)NCCCC[C@H](NC(=O)OCc1ccccc1)C(=O)N[C@@H](Cc1c[nH]c2ccccc12)C(=O)NC(C)C | Active | < 1 | 1.9 | – | – | inhibition [2]: 2%; Activity [11]: Not Active; inhibition [4]: 71% |
| CNC(=S)NCCCC[C@H](NC(=O)OCc1ccccc1)C(=O)N[C@@H](Cc1c[nH]c2ccccc12)C(=O)NC(C)C | Active | < 1 | – | – | – | Activity [11]: Not Active; inhibition [12]: Active |
| CCCCNC(=S)NCCCC[C@H](NC(=O)OCc1ccccc1)C(=O)N[C@@H](Cc1c[nH]c2ccccc12)C(=O)NC(C)C | Active | – | 1.13 | – | – | IC50 [13]: 1.4 µM; inhibition [14]: 2% |
| CCCC(=S)NCCCC[C@H](NC(=O)OCc1ccccc1)C(=O)N[C@@H](Cc1c[nH]c2ccccc12)C(=O)NC(C)C | Active | – | 0.54 | inactive | inactive | IC50 [13]: 0.44 µM; inhibition [14]: 10% |
| CCCC(=S)NCCCC[C@H](NC(=O)[C@H](CCCCN)NC(=O)[C@@H]1CCCN1C(=O)[C@H](CCC(N)=O)NC(C)=O)C(=O)Nc1ccc2c(C)cc(=O)oc2c1 | – | – | – | – | – | Activity (HEK293): Active |
